Here are results for one compound from ChEMBL document CHEMBL4270576, “Discovery of a benzenesulfonamide-based dual inhibitor of microsomal prostaglandin E2 synthase-1 and 5-lipoxygenase that favorably modulates lipid mediator biosynthesis in inflammation” (Eur J Med Chem, 2018).

The subject of data set [1] is Mus musculus. Put plainly: Antiinflammatory activity in CD-1 mouse assessed as reduction in zymosan-induced LTC4 formation in peritoneal cavity at 10 mg/kg, ip preincubated for 30 mins followed by zymosan addition measured after 30 mins by ELISA. The data set is classed as functional, organism-based. Summed up:
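CD-1 male mice (6-8 weeks), n=6 per group, given 10 mg/kg i.p. in 2% DMSO/saline vehicle 30 min before i.p. zymosan (500 µL of 2 mg/mL suspension). Peritoneal cavity washed with 3 ml PBS 30 min after zymosan; LTC4 measured in exudate. One-way ANOVA with Bonferroni test.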
For orientation: In an ELISA, binding on a coated surface is turned into a signal by an enzyme label.

Data set [2] relates to Mus musculus. Kind of data set: Antiinflammatory activity in zymosan induced CD-1 mouse model of inflammation assessed as reduction in LTB4 levels in air pouch at 10 mg/kg, ip preincubated for 30 mins followed by zymosan challenge and measured after 4 hrs by ELISA. The data set is classed as functional, organism-based. Summed up:
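Air pouch formed by s.c. injection of 2.5 mL sterile air in CD-1 mice; on day 6, 10 mg/kg i.p. (2% DMSO/saline) given 30 min before 1 ml 1% w/v zymosan into the pouch. After 4 h, exudate collected with 1 ml saline and centrifuged; leukocytes counted in Burker chamber; LTB4 in supernatant by ELISA (ng/mL). n=6 mice per group.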

A further data set deals with T1, Leukotriene C4 synthase (Homo sapiens, UniProt Q16873).
T1 sequence (Q16873 whole entry): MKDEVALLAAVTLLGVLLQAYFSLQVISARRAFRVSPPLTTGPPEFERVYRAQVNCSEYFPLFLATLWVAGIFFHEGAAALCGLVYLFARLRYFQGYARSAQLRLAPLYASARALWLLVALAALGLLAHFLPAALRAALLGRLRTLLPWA
Put plainly: Inhibition of LTC4 synthase (unknown origin).

For data set [3], the target named is T2, Polyunsaturated fatty acid 5-lipoxygenase (Homo sapiens, UniProt P09917).
T2 sequence (P09917 whole entry): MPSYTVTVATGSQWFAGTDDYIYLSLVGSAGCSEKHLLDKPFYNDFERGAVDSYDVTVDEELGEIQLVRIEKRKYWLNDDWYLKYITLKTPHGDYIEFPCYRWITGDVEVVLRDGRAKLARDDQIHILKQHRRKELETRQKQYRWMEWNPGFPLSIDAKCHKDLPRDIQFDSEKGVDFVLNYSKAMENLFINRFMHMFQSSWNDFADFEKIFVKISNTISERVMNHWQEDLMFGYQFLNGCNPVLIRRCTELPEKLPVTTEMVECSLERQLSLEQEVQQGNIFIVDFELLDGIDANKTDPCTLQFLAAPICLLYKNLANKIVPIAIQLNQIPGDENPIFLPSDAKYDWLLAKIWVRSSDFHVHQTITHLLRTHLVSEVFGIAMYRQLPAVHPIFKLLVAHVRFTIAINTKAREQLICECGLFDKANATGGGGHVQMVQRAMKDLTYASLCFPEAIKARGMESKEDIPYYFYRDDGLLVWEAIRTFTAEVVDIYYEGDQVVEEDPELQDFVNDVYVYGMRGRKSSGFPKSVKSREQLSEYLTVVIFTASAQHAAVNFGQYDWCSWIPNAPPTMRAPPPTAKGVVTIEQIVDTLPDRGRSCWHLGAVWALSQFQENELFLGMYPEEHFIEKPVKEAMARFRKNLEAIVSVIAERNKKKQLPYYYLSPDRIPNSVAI
Kind of data set: Inhibition of 5-LO in human neutrophils using arachidonic acid as substrate assessed as reduction in 5-LO product formation preincubated for 15 mins followed by substrate addition measured after 10 mins in presence of Ca2+ ionophore A23187 by HPLC analysis. The essentials:
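Human neutrophils (5 × 10^6 in 1 ml PBS with 1 mg/ml glucose) pre-incubated 15 min at 37 °C with compound or 0.1% DMSO, then activated with 1 mM CaCl2 and 2.5 µM A23187, with or without 20 µM AA; 5-LO products measured after 10 min. Residual activity at 10 µM; IC50 by nonlinear regression from 4-5 concentrations; mean ± SEM, n=3-4.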

Data set [4] concerns the target T3, Polyunsaturated fatty acid 5-lipoxygenase (Homo sapiens) (UniProt P09917).
T3 sequence (whole entry): T2 sequence (P09917 whole entry)
Kind of data set: Inhibition of 5-LO in human M1 macrophages derived from LPS/IFNgamma-polarized human monocyte derived macrophages assessed as effect on LTB4 level at 3 uM preincubated for 15 mins followed by Escherichia coli (O6:K2:H1) challenge for 90 mins by LC-MS/MS analysis. Also noted: scale not given: the % may be the effect or the level left. The essentials: (§1)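 Monocytes differentiated 6 days with GM-CSF (20 ng/ml) in RPMI/10% FCS, then polarized 48 h with LPS 100 ng/ml plus IFN-γ 20 ng/ml (M1). Cells (2 × 10^6) in PBS with 1 mM CaCl2 pre-incubated 15 min at 37 °C with 3 µM compound or 0.1% DMSO, then E. coli O6:K2:H1 (1:50) for 90 min. Methanol with deuterated standards added; SPE; UPLC-MS/MS; expressed as % of vehicle.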

The target of data set [5] is T3, Polyunsaturated fatty acid 5-lipoxygenase (Homo sapiens). Kind of data set: Inhibition of 5-LO in human M1 macrophages derived from LPS/IFNgamma-polarized human monocyte derived macrophages assessed as effect on 5-HETE level at 3 uM preincubated for 15 mins followed by Escherichia coli (O6:K2:H1) challenge for 90 mins by LC-MS/MS analysis. Also noted: scale not given: the % may be the effect or the level left. Summed up: as §1

The target in data set [6] is T4, Cyclooxygenase (Homo sapiens, UniProt P35354+P23219). Put plainly: Modulation of COX1/2-mediated PGF2a level in human M1 macrophages derived from LPS/IFNgamma-polarized human monocyte derived macrophages at 3 uM preincubated for 15 mins followed by Escherichia coli (O6:K2:H1) challenge for 90 mins by LC-MS/MS analysis. In kind it is protein assay. The following applies: 1.5 h. Summed up: as §1

The species entered for the next data set is Homo sapiens. Kind of data set: Modulation of LO-mediated RvD5 level in human M2 macrophages derived from IL4-polarized human monocyte derived macrophages at 3 uM preincubated for 15 mins followed by Escherichia coli (O6:K2:H1) challenge for 90 mins by LC-MS/MS analysis. Summed up: (§2)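 Monocytes differentiated 6 days with M-CSF (20 ng/ml), then polarized 48 h with IL-4 20 ng/ml (M2). Cells (2 × 10^6) in PBS/1 mM CaCl2 pre-incubated 15 min at 37 °C with 3 µM compound or 0.1% DMSO, then challenged with E. coli O6:K2:H1 (1:50) for 90 min. Lipid mediators extracted by SPE with deuterated internal standards and quantified by UPLC-MS/MS as % of vehicle.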

The test system of another data set is Macrophage cell line. Kind of data set: Modulation of 18-HEPE level in human M2 macrophages derived from IL4-polarized human monocyte derived macrophages at 3 uM preincubated for 15 mins followed by Escherichia coli (O6:K2:H1) challenge for 90 mins by LC-MS/MS analysis. In kind it is functional. The essentials: as §2
Data set [7] addresses T3, Polyunsaturated fatty acid 5-lipoxygenase (Homo sapiens). Put plainly: Inhibition of 5-LO in human M1 macrophages derived from LPS/IFNgamma-polarized human monocyte derived macrophages assessed as effect on t-LTB4 level at 3 uM preincubated for 15 mins followed by Escherichia coli (O6:K2:H1) challenge for 90 mins by LC-MS/MS analysis. Further details: scale not given: the % may be the effect or the level left. Summed up:
as §1

For data set [8], the target named is T4, Cyclooxygenase. Kind of data set: Inhibition of COX1/2 (unknown origin) at 10 uM. In kind it is protein assay.

pIC50: −log10 of the molar value. Active and inactive are the calls of the source. The calls are words filed in the database; no cut-off is given here.

By pIC50 is commonly meant the IC50 on a negative log10 scale, so that one unit is a factor of ten. On to `O=C(O)c1ccc(N(Cc2cccc(OCc3ccccc3)c2)S(=O)(=O)c2ccc(-c3ccccc3)cc2)cc1`, for which the result with Mus musculus [1] and with Mus musculus [2] was Active. Further, the negative logarithm of the IC50 (pIC50) is 5.74 against Leukotriene C4 synthase and 6.40 in data set [3]. The Activity is 11% in [4]; 35% in data set [5]; 142% at Cyclooxygenase [6]; 134% in the data set filed under Homo sapiens; 86% in the data set on Macrophage cell line; 17% in [7]. Further, the “inhibition (INH)” value at Cyclooxygenase [8] is “Not Active”.
